Bioassay records from PubChem BioAssay.
Rows were chosen to be rich in hits. Some 4.6% of all compounds tested hit in one or more screens of this group.
Arbovirus inh: antivirals against arbovirus infection, primary screen, cell-based, full library, 10K replicate subset | arbovirus infection cell-based antiviral screen | inhibition, % at 10 µM | 200,000 tested, 0.37% active | AID 1251, 2008; in the data active = inhibition above about 30%
Calb biofilm kill: clotrimazole potentiators killing C. albicans biofilm, primary screen, 4-compound mixtures. AID 1242, 2008. 120,000 tested, 0.02% active. inhibition, % at 7.6 µM. C. albicans biofilm persisters + clotrimazole, fluorescence viability; primary screen in compound mixtures of four per well;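 note: compounds exposed to preformed 24 h biofilms for 48 h; 0% = untreated biofilm control and 100% = clotrimazole plus chlorhexidine kill blank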
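Test system: C. albicans biofilms. Buffer or medium: RPMI/MOPS medium, pH 7.0. Timing: 48 h compound exposure at 37 °C. Technique: Alamar Blue fluorescence. Evaluation: percent inhibition of biofilm viability.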
RAM inhibit: inhibitors of the yeast RAM network, primary screen, dse1pr::URA3 reporter, 5-FOA selection; S. cerevisiae dse1pr::URA3 reporter, 5-FOA growth OD615, 2 d; analog-sensitive cbk1-as2 kinase mutant strain; inhibition, % at 50 µM; 190,000 tested, 1.8% active; AID 868, 2007;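 active = inhibition above a set limit, 3 SD over mean compound inhibition, cut at about 8.4% in these data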;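 note: 0% = DMSO-only wells with no growth and 100% = 10 µM 1-NA-PP1 full growth; inhibition rescues growth on 5-FOA so higher OD means more RAM inhibition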
WT yeast gro inh: growth inhibition of WT strain, primary screen, mitochondrial fusion inhibitor project, WT and mutant strains, chemical genetic; mitochondrial fusion phenotypic screen; 190,000 tested, 2.1% active; inhibition, % at 10 µM; in the data active = inhibition above about 58%; tested in S. cerevisiae
Hck Nef HTS: inhibitors of Nef-activated human Hck kinase, primary screen, biochemical, Z-Lyte FRET, 384-well, Hck-YEEI; Tyrosine-protein kinase HCK (Homo sapiens), P08631; Recombinant Hck-YEEI plus Nef, Z-Lyte FRET kinase assay; inhibition, % at 20 µM; 220,000 tested, 0.68% active; AID 463187, 2010;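 active = Hck-Nef kinase inhibition above about 50%, limit read from the data; inactive = inhibition below that limit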;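 note: 0% = DMSO with Hck plus Nef and 100% = Hck alone without Nef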
Target sequence (P08631 whole entry, looked up): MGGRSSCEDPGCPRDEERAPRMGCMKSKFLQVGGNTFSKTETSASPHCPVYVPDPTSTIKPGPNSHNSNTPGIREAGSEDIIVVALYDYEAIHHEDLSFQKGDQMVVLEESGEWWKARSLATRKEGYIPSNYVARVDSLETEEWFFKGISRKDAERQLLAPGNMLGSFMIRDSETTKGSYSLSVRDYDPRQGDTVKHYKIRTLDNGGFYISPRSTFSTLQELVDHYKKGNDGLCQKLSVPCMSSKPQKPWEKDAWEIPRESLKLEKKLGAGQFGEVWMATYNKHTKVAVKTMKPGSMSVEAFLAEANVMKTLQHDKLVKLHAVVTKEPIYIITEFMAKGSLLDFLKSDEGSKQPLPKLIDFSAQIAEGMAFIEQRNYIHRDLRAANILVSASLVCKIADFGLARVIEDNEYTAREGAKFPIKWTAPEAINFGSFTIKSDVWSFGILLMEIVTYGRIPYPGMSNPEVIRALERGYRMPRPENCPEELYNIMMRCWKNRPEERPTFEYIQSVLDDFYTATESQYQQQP
NCF1 inh: p47phox/p22phox peptide binding inhibitors, primary screen, biochemical, uHTS, NADPH oxidase regulatory subunit | AID 1274, 2008 | Neutrophil cytosol factor 1 (Homo sapiens), P14598 | 220,000 tested, 0.53% active | fluorescence polarization, 2 h | inhibition, % at 24.7 µM;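 active = inhibition above about 30%, limit read from the data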;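 note: 0% = p47phox with labelled peptide and 100% = labelled peptide alone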
* hit, by the source's call; / = no result given.

SMILES	Arbovirus inh	Calb biofilm kill	RAM inhibit	WT yeast gro inh	Hck Nef HTS	NCF1 inh
O=C(Nc1cccc2ccccc12)N1CCN(c2ncccn2)CC1	-1	14	1	-7	-7	-6
CCCC[C@@H]1CNC(=O)C(=O)N1CC(C)(C)C	/	6	/	/	25	-4
COc1ccccc1NC(=S)NC(NC(=O)C(C)C)C(Cl)(Cl)Cl (centres undefined)	-6	18	3	-13	22	-57
Cc1ccc(N/C(SCc2ccccc2C)=C(/C#N)C(=O)NCc2ccco2)cc1C	14	/	3	17	0	-11
Cc1ccc(NC(=S)N(CCCN2CCCC2)Cc2cccn2Cc2ccc(Cl)cc2)cc1Cl	-33	19	4	77*	26	35*
Fc1ccc(NC(=S)N2N=CCC2c2ccccc2)cc1 (centres undefined)	0	/	2	16	1	0
FC(F)(F)c1cc(Oc2ccc(Cl)cc2)ncc1-c1nnc(-c2ccc(Cl)cc2)o1	/	14	/	/	9	2
CCN(C(=O)c1cnc(N2CCN(c3ncccn3)CC2)c2ccccc12)c1cccc(Cl)c1	-36	/	0	63*	2	-4
CCOc1c(OC(C)=O)ccc(/C=C/c2ccc3cccc(OC(C)=O)c3n2)c1[N+](=O)[O-]	-40	/	2	65*	2	-15
O=c1cc2c(nn1Cc1c(Cl)cccc1Cl)-c1ccccc1CC2	8	/	8	-4	0	-12
O=C(Nc1nnc(C2CC2)s1)c1cc(-c2ccccc2)nn1-c1ccccc1	-1	/	2	70*	-5	-36
S=C(Nc1cccc(Cl)c1)NC1CCCCC1	19	/	0	45	-1	-6
COc1cccc(/C=C/C(=O)OCC(=O)Nc2ccc(Cl)c(S(=O)(=O)N(C)C)c2)c1	1	12	8.5*	24	15	-22
COc1ccc(C(C(=O)NC2CCCCC2)N(Cc2ccco2)C(=O)CNC(=O)c2ccco2)cc1 (centres undefined)	-1	6	8	-10	1	-2
CN1CCN(S(=O)(=O)c2ccc(NC(=O)c3csc4ccccc34)cc2)CC1	-3	/	0	1	9	-13
O=C(O)c1ccccc1C(=O)Nc1ccc(Oc2cccc3ccccc23)cc1	27	3	4	-22	20	-4
COc1ccc(-c2ccc(C#N)c(SCC(=O)Nc3sc4c(c3C#N)CCC4)n2)cc1OC	-11	/	0	7	-1	34*
COc1ccccc1/C=C(/C(=O)OCC(=O)NCc1ccccc1)c1ccccc1	6	9	10*	37	5	-7
O=C(COc1ccccc1-c1ccccc1)NCc1cccc(Cl)c1	-17	14	2	78*	1	-11
CN1CCN(Cc2c(O)ccc3c(-c4ccccc4)cc(=O)oc23)CC1	8	/	1	-9	2	-1
COc1ccccc1C1CC(c2ccccc2)=NN1S(=O)(=O)c1ccccc1 (centres undefined)	/	8	/	/	3	-167
COC(=O)c1cn(Nc2ncc(C(F)(F)F)cc2Cl)c(=O)c2ccccc12	-1	/	3	12	1	-9
CS(=O)(=O)N1CCN(c2ccc([N+](=O)[O-])c(NCCN3CCOCC3)c2)CC1	1	/	1	-23	-2	144*
Cc1ccc(C)c(NC(=O)c2nc(-c3ccccc3)n(-c3ccccc3)n2)c1	-14	/	1	18	1	3
COc1cc(NS(=O)(=O)c2ccc(C)cc2)ccc1-n1cnnn1	4	/	4	-19	-1	53*
SMILES	Arbovirus inh	Calb biofilm kill	RAM inhibit	WT yeast gro inh	Hck Nef HTS	NCF1 inh
COC(=O)c1cc(NC(=O)CN(c2ccccc2OC)S(=O)(=O)c2ccccc2)ccc1Cl	-8	/	1	23	0	-15
O=C1c2ccc3c4c(ccc(c24)C(=O)N1CCCCO)C(=O)N(CCCCO)C3=O	-32	14	4	53	7	62*
O=C(Nc1cccc(Cl)c1Cl)c1cc(S(=O)(=O)NCCc2ccccc2)ccc1F	9	6	9.4*	7	-2	-7
Nc1[nH]n2c(=O)c3c(nc2c1N=Nc1ccc(Cl)cc1)CCCC3	-23	/	3	1	2	-35
O=C(c1ccncc1)N1CCN(c2ccc(F)cc2)CC1	-6	/	1	-3	1	7
O=C(COC(=O)c1ccc([N+](=O)[O-])s1)Nc1ncc(C(F)(F)F)cc1Cl	1	14	-1	82*	0	-18
CC(=O)/C(=C/c1ccccc1)C(=O)Nc1ccccc1C	-31	9	3	46	25	3
COc1ccc(-c2noc(-c3cccc(Cl)c3)n2)cc1OC	11	16	9.1*	12	-6	-8
Cc1cc(=O)oc2cc(OCC3CC(c4ccc(Cl)cc4)=NO3)ccc12 (centres undefined)	-14	/	3	65*	-20	-52
Cc1ccc2c(c1)[nH]c1c(=O)n(CCC3=CCCCC3)cnc12	-3	/	2	-2	1	9
CCc1ccc(/C=C2\SC(=S)N(CCC(=O)NC3=NCCS3)C2=O)cc1	-2	4	9.3*	0	20	-76
COc1ccc2cc3c(N)nn(C(=O)C4CCC(C(C)(C)C)CC4)c3nc2c1 (centres undefined)	-33	11	2	92*	-4	0
O=C(CS(=O)(=O)c1ccccc1)Nc1nc(-c2ccccc2)cs1	0	/	1	19	10	-14
CCOC1(OCC)C(c2ccc(Cl)cc2)C(C#N)(C#N)C1(OCC)OCC (centres undefined)	13	/	7	65*	0	0
CCOc1ccc(NS(=O)(=O)c2cc(OC)ccc2OC)cc1	-1	/	1	12	3	-33
CC(=O)c1c(C)[nH]c(C2=NNC(=NCc3ccccc3)SC2)c1C	11	4	1	11	23	-12
CC(C)CC(=O)Nc1ccc(C(=O)NNC(=S)NC(=O)C2CCCCC2)cc1	-24	/	8.4*	31	2	-9
CCc1ccc(NC(=O)CO/N=C(\C)c2cc3ccccc3o2)cc1	-2	16	8.4*	18	1	-13
NS(=O)(=O)c1ccc(-c2ccc(/C=C3\C(=O)Nc4cc(Cl)ccc43)o2)cc1	-7	5	6	4	7	4
CCOC(=O)C1CCN(c2ccc(C(N)=O)cc2[N+](=O)[O-])CC1	-2	14	0	-2	1	-7
